Laboratory results as given in ChEMBL document CHEMBL1122828, “Resolution and absolute configuration of the potent dopamine agonist N,N-diethyl-N'-[(3 alpha, 4a alpha, 10a beta)-1,2,3,4,4a,5,10,10a- -octahydro-6-hydroxy-1-propyl-3-benzo[g]quinolinyl]sulfamide” (J Med Chem, 1985).

Experiments:
Rattus norvegicus [1] = assay: Compound was evaluated for the in vivo inhibition of basal prolactin for a time 4 hr after injection in male rats; assay type: functional
In short: (§1)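 Adult male SIV 50 rats were housed singly from the day before, with light from 4 a.m. to 6 p.m. They got a single sc injection and were decapitated 4 h later. Trunk blood was taken and serum pooled from 3 rats per group, with 1–3 groups per dose. Prolactin was measured by double-antibody RIA against NIH rat Prl RP-1. The dose giving a 50% fall in serum prolactin was estimated graphically.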

Dopamine receptor [2] = target: T1, Dopamine receptor (Bos taurus, UniProt Q95136+P20288); assay: In vitro inhibitory activity was evaluated against,[3H]dopamine (DA),calf caudate dopamine receptor; assay type: protein assay
In short: (§2)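 Radioligand displacement used brain homogenates. Four to six test concentrations were each incubated in triplicate. IC50 in nM came from weighted regression analysis.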

[3] = target: T2, Adrenergic receptor alpha-2 (Rattus norvegicus, UniProt P22086+P19328+P22909); assay: In vitro inhibitory activity was evaluated against,[3H]clonidine (Clon) rat brain minus cerebellum Alpha-2 adrenergic receptor; assay type: tissue-based; in short: as §2
T2 sequence (P22086 whole entry): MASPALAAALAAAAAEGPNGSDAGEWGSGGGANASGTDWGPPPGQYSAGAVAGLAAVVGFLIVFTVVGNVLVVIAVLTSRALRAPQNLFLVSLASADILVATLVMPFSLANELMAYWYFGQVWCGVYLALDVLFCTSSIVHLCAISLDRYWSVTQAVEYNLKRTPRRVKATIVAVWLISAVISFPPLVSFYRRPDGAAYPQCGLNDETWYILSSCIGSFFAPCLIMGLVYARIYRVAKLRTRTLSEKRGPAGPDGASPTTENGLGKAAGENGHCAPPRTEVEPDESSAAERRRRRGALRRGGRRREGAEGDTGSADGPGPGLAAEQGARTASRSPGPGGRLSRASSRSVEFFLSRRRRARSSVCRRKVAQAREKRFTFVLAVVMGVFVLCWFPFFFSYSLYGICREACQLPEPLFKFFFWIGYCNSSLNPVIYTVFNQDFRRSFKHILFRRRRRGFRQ
T2 sequence (P19328 whole entry): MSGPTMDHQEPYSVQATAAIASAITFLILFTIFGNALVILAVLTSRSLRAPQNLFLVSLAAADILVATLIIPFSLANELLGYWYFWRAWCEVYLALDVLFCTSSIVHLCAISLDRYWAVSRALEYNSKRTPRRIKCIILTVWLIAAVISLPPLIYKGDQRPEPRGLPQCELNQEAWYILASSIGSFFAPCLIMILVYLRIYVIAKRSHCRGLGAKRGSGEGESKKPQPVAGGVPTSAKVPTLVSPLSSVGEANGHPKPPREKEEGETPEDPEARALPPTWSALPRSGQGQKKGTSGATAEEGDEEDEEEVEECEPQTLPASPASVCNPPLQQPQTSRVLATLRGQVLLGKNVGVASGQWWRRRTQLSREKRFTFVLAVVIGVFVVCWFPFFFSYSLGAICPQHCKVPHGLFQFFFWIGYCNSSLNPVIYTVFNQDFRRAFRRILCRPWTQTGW
T2 sequence (P22909 whole entry): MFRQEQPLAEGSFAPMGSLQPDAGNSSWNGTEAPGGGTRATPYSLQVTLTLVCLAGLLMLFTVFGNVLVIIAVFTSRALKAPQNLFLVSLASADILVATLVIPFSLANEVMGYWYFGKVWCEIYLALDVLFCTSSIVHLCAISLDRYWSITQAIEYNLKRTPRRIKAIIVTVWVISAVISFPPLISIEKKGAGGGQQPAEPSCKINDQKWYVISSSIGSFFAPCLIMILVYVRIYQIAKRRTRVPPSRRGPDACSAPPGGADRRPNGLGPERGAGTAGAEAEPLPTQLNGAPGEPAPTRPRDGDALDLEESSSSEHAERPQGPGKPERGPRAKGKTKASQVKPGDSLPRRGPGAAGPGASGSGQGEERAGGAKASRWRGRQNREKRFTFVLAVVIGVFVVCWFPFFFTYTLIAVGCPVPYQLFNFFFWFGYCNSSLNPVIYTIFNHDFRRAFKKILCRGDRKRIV

Dopamine receptor [4] = target: T1, Dopamine receptor; assay: In vitro inhibitory activity was evaluated against,[3H]spiperone calf caudate (SPC) dopamine receptor; assay type: protein assay; in short: as §2
[5] = target: T3, Adrenergic receptor alpha-1 (Rattus norvegicus, UniProt P15823+P23944+P43140); assay: In vitro inhibitory activity was evaluated against,[3H]WB 4101 whole rat brain alpha 1-adrenoceptor; in short: as §2
T3 sequence (P15823 whole entry): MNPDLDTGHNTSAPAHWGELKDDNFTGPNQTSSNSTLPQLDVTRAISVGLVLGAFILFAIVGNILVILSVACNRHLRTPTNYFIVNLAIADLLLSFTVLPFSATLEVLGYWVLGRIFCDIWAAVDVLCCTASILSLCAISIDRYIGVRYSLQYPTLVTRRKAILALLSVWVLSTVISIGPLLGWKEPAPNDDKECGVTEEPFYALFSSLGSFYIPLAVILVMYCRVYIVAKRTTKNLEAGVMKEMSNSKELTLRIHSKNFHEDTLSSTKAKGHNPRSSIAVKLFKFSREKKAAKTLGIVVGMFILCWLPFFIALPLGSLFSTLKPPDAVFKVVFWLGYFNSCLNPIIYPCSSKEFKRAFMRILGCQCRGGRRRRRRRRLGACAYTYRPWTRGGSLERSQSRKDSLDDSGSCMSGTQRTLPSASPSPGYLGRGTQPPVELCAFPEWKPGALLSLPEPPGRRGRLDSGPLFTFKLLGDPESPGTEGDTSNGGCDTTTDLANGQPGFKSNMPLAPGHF
T3 sequence (P23944 whole entry): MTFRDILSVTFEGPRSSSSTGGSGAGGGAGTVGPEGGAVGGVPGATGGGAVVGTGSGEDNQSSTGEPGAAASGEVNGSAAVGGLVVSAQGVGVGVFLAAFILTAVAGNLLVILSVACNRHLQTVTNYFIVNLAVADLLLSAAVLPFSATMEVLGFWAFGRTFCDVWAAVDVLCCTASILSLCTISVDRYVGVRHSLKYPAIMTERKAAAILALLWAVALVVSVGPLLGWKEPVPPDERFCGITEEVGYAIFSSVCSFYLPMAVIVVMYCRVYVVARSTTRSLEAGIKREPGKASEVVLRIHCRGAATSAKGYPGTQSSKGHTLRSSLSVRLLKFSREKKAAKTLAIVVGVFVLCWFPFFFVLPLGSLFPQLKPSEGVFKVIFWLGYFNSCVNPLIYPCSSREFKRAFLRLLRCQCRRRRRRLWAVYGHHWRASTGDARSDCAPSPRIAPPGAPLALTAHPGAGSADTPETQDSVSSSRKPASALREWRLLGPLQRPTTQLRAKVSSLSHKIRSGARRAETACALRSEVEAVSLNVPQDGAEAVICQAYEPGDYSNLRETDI
T3 sequence (P43140 whole entry): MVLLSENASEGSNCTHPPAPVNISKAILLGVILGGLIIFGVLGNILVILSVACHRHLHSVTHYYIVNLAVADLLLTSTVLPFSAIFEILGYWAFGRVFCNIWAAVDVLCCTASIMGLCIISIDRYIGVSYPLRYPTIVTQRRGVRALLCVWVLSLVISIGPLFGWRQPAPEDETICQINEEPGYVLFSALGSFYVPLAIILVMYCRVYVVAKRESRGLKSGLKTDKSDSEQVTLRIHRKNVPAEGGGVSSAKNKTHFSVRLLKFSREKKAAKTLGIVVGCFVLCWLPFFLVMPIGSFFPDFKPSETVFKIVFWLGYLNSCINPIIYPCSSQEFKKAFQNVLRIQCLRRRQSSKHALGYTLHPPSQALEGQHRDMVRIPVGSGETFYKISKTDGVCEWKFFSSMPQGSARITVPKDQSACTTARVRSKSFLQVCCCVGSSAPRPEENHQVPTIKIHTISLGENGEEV

Dopamine receptor [6] = target: T1, Dopamine receptor; assay: In vitro inhibitory activity was evaluated against [3H]spiperone calf caudate (SPC) dopamine receptor; assay type: protein assay; in short: as §2
Dopamine receptor [7] = target: T1, Dopamine receptor; assay: In vitro inhibitory activity was evaluated against [3H]dopamine (DA) calf caudate dopamine receptor; assay type: protein assay; in short: as §2
Rattus norvegicus [8] = assay: Compound was evaluated for the in vivo inhibition of basal prolactin secretion for a time 4 hr after injection in male rats; assay type: functional; details: read-out: ID50 (the source's name); in short: as §1
[9] = target: Serotonin (5-HT) receptor; assay: In vitro inhibitory activity was evaluated against,[3H]spiperone rat frontal cortex (SPFC) serotonin receptor; assay type: tissue-based
[10] = target: Serotonin (5-HT) receptor; assay: In vitro inhibitory activity was evaluated against,[3H]serotonin (5-HT) whole rat brain serotonin receptor
Rattus norvegicus [11] = assay: Compound was evaluated for the in vivo inhibition of basal prolactin secretion for a time 60 min after injection in male rats; assay type: functional; details: 1 h, read-out: ID50 (the source's name)
Rattus norvegicus [12] = assay: Compound was evaluated for the in vivo inhibition of basal prolactin secretion for a time 30 min after injection in male rats; assay type: functional; details: 0.5 h, read-out: ID50 (the source's name)

Row | SMILES | IC50 (Dopamine receptor [2]) [nM] | IC50 [3] [µM] | IC50 (Dopamine receptor [4]) [nM] | IC50 [5] [µM] | IC50 (Dopamine receptor [6]) [µM] | IC50 (Dopamine receptor [7]) [µM] | ID50 (Rattus norvegicus [1]) [µg/kg] | ED50 (Rattus norvegicus [8]) [mg/kg] | IC50 [9] [nM] | IC50 [10] [µM] | ED50 (Rattus norvegicus [11]) [mg/kg] | ED50 (Rattus norvegicus [12]) [mg/kg] | ED50 (Rattus norvegicus [1]; Rattus norvegicus, 4 h, read-out: ID50 (the source's name)) [µg/kg]
1 | CCCN1CC(NS(=O)(=O)N(CC)CC)CC2Cc3c(O)cccc3CC21 (racemic) [QUINAGOLIDE] | 190 | 5.6 | 48 | 7.8 | – | – | 5 | – | – | – | – | – | –
2 | CN1CCc2cccc3c2[C@H]1Cc1ccc(O)c(O)c1-3 [APOMORPHINE] | – | – | – | 7.75 | – | – | – | > 10 | 4500 | > 10 | 0.081 | 0.058 | –
3 | CCN(CC)S(=O)(=O)N[C@H]1C[C@@H]2c3cccc4[nH]cc(c34)C[C@H]2N(C)C1 [ETISULERGINE] | 120 | 0.48 | 25 | 3.3 | – | – | – | – | 26 | > 5 | – | – | 1.4

More lines, main results first:

Row | IC50 (Dopamine receptor [2]) [nM] | IC50 [3] [µM] | IC50 (Dopamine receptor [4]) [nM] | IC50 [5] [µM] | IC50 (Dopamine receptor [6]) [µM] | IC50 (Dopamine receptor [7]) [µM] | SMILES | ID50 (Rattus norvegicus [1]) [µg/kg] | ED50 (Rattus norvegicus [8]) [mg/kg] | IC50 [9] [nM] | IC50 [10] [µM] | ED50 (Rattus norvegicus [11]) [mg/kg] | ED50 (Rattus norvegicus [12]) [mg/kg] | ED50 (Rattus norvegicus [1]; Rattus norvegicus, 4 h, read-out: ID50 (the source's name)) [µg/kg]
4 | – | > 10 | – | > 10 | > 10 | > 100 | CCCN1CC(NS(=O)(=O)N(CC)CC)CC2Cc3c(O)cccc3CC21 (stereo in doubt; (+)1) [QUINAGOLIDE] | – | > 3 | – | – | – | – | –
5 | 75 | 7.4 | 19 | 6 | – | – | CCCN1CC(NS(=O)(=O)N(CC)CC)CC2Cc3c(O)cccc3CC21 (stereo in doubt; -1) [QUINAGOLIDE] | 1.8 | – | – | – | – | – | –
